b-catenin transl: modulators of beta-catenin nuclear translocation, primary screen, imaging, HeLa cells, immunofluorescence, high-content; nuclear translocation activity, % at 5 µM; 190,000 tested, 0.3% active; AID 1665, 2009;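 active = nuclear translocation activity above 50% at 5 µM, with a well cell count of 50 or more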;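 also: per-cell ratio of nuclear to cytoplasmic median beta-catenin stain intensity; plate controls were DMSO negative control for no effect and GSK-3 inhibitor IX positive control for full effect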
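System: Human HeLa cells, endogenous beta-catenin | Compound dosing: 5 µM primary, 0.02–20 µM confirmation | Timing: 24 h compound exposure at 37°C, 5% CO2 | Measured by: Fluorescence imaging of beta-catenin antibody stain plus DAPI | Read-out basis: % activation of per-cell nuclear versus cytoplasmic median beta-catenin signal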
Dynein cargo inh: inhibitors of GR-EGFP nuclear translocation, primary screen, dynein cargo transport inhibitor project, imaging, high-content, 3617.4 mouse cells. test concentration mostly 20 µM; stimulated with dexamethasone, 1 µM; hits give low values. 220,000 tested, 0.47% active. z-score, hits read low;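 active = plate z-score of nuclear minus cytoplasmic receptor signal below a set negative limit, without overly bright fluorescence or cell loss, cut at about -3.5 in these data, passing the limit was not always enough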;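 also: z-score of nuclear minus cytoplasmic ring GR-EGFP intensity difference per well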
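Buffer or medium: tet-free medium with charcoal-stripped serum / Also added: dexamethasone agonist, 1.0 µM final, for 30 min / Timing: induction 48 h, compound 1 h, agonist 30 min / Measured by: high-content fluorescence imaging after fixation / Read-out: nuclear-to-cytoplasmic GR-EGFP distribution per well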
MT stabilize HCS: microtubule stabilizers in HeLa cells, primary screen, imaging, high-content imaging | 200,000 tested, 0.83% active | HeLa tubulin immunostaining HCS, 24 h; share of cells brighter than vehicle mean+2SD | % tubulin-high responders, % at 10 µM | AID 2205, 2009;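 active = plate Z-score above 3 for both tubulin-high and condensed-nucleus cell shares, with cell loss under 80%, at 10 µM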;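 also: anti alpha tubulin signal scored within the nucleus-defined area of each cell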
Autophagy HCS: autophagy modulators in MEF cells, primary screen, imaging, high-content, MEF GFP-LC3 | MEF GFP-LC3 puncta imaging; test concentration mostly 10 µM | calls only at 10 µM (by protocol) | 190,000 tested, 0.98% active | AID 463193, 2010;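 active = percentage of spot-positive cells more than 3 SD above its plate mean, without a fluorescence outlier flag or 80% toxicity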;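 also: spot-positive cell cutoff set from DMSO-treated cells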
Lmaj promast: Leishmania major promastigote growth inhibition, primary screen | Leishmania major promastigotes, resazurin fluorescence viability | inhibition, % at 10 µM | 200,000 tested, 9% active | AID 1063, 2008; in the data active = inhibition above about 50%;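 also: promastigotes grown with compound for 44 hours at 28 °C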
CHOP inhibitor: inhibitors of CHOP promoter induction, primary screen, cell-based, unfolded protein response, luciferase reporter | inhibition, % at 10 µM | 220,000 tested, 3.8% active | AID 2732, 2010 | CHO-K1 CHOP-promoter luciferase, tunicamycin-induced, 15-18 h;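 active = compounds that reduced the stress-induced luciferase reporter signal by more than about 70% of percent inhibition, limit read from the data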;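 also: 0% = tunicamycin plus vehicle and 100% = wells without tunicamycin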
An asterisk follows results filed as active; i = inactive; x = no result given; + = active, no number. This is a sample that favours compounds with a hit; in the whole collection about 12% have one here.

SMILES | b-catenin transl | Dynein cargo inh | MT stabilize HCS | Autophagy HCS | Lmaj promast | CHOP inhibitor
Cc1cc(/C=C2/NC(=O)N(Cc3ccccc3F)C2=O)c(C)n1C(C)C | -1 | 0.57 | 4 | i | -5 | 72*
O=C(N/N=C/c1cc(Br)cs1)c1ccc2c(c1)OCCO2 | -1 | -0.37 | x | x | x | 9
CC(c1ccccc1)N1C(=O)/C(=C/c2ccncc2)SC1=S (stereo not given) | 1 | -0.69 | x | x | x | 86*
C/C(=N\NC(=O)C(=O)Nc1cc(Cl)ccc1Cl)c1ccncc1 | -3 | -0.47 | 3 | i | 48 | 34
Cc1ccc(C(=O)Nc2nc(C(C)(C)C)cs2)s1 | -1 | 1 | 3 | i | 55* | 77*
O=C(c1cccc(S(=O)(=O)N2CCc3ccccc3C2)c1)N1CCN(c2ccc(O)cc2)CC1 | -3 | -0.73 | 3 | i | 65* | 21
CC(=O)Nc1cccc(NC(=O)CSc2ccc(-c3cccnc3)nn2)c1 | 1 | 0.98 | 2 | + | -2 | -12
O=C(O)c1ccc(Cl)c(S(=O)(=O)NCc2ccco2)c1 | 1 | -0.75 | 1 | i | -6 | -12
CCOC(=O)C(CC)(CC)/C(C)=N/NC(=O)CC#N | x | 0.68 | 3 | i | -2 | -2
CCOc1ccc(-c2nnc(Nc3ccc(OC)c(C(=O)N4CCCCC4)c3)c3ccccc23)cc1 | 1 | 0.67 | 4 | i | 61* | 24
COc1ccc(OCC(=O)Nc2cc(-c3nn(C)c(=O)c4ccccc34)ccc2N2CCOCC2)cc1 | 0 | -0.00057 | x | x | x | 2
Cc1ccccc1-n1nc2c(c1NC(=O)/C=C\c1ccc3c(c1)OCO3)CSC2 | 2 | -0.88 | 3 | i | 68* | 15
CC(C)c1ccc(OCc2ccc(C(=O)N3CCN(c4ccccn4)CC3)cc2)cc1 | 7 | -0.19 | 2 | i | -2 | 51
Cc1ccc(/C=C/c2nc3ccccc3c(=O)[nH]2)cc1 | 0 | -0.17 | x | x | x | 88*
CCC(=O)Nc1ccc(C(=O)CSc2nc(N)cc(N)n2)cc1 | 0 | 0.27 | x | x | x | -6
O=C(NCc1ccccc1)C1=C[C@@H](c2csc3ccccc23)C[C@@H](OCc2ccc(CO)cc2)O1 | 1 | -0.56 | 2 | i | 74* | 45
CCOc1ccc(-n2c(-c3ccc(Br)cc3)c[n+]3c2CCCCC3)cc1 | 0 | -0.58 | 3 | i | 101* | 1
CCn1cc(C(=O)NCc2ccco2)c(=O)c2cc(S(=O)(=O)N3CCc4ccccc4C3)ccc21 | -3 | -0.071 | 2 | i | 97* | 17
CC1CCc2ccc(F)cc2N1S(=O)(=O)c1cccs1 (stereo not given) | -1 | 1.1 | 9 | i | 96* | 83*
CCOC(=O)CSc1nc2sc3c(c2c(=O)[nH]1)CC(C)(CC)OC3 (stereo not given) | x | 0.78 | 2 | i | -3 | 27
CC(C)CC(=O)Nc1cccc(NC(=O)CC(C)C)n1 | -4 | -0.096 | 4 | i | 52* | 24
Cn1cc(C(=O)C(=O)N2CCCc3ccccc32)c2ccccc21 | 1 | -0.23 | 12* | i | 20 | -5
O=C(Nc1ccc2c(c1)OCO2)c1cc(C2CC2)on1 | 2 | 1.1 | 4 | i | 52* | -16
COCCNC(=O)/C(C#N)=C1\N=C(N)c2ccccc21 | -1 | -1.2 | 1 | i | 59* | 34
C=CCn1c(SCc2nc3ccccc3nc2C)nnc1-c1ccoc1C | x | 0.25 | 1 | i | 6 | -9
SMILES | b-catenin transl | Dynein cargo inh | MT stabilize HCS | Autophagy HCS | Lmaj promast | CHOP inhibitor
CCn1c(=O)cc(OCC(=O)N2CCc3ccccc32)c2ccccc21 | 2 | 0.14 | 2 | i | -7 | 85*
COc1ccc(-c2nc(CSCC(=O)NCc3ccc4c(c3)OCO4)c(C)o2)cc1 | x | -0.92 | 5 | i | -3 | 80*
CC1CN(CCCCOc2cccc(Oc3ccccc3)c2)CC(C)O1 (stereo not given) | 6 | 0.4 | 5 | i | -4 | 69
CCC(C)(C)n1nnnc1C(c1ccc(C)cc1)N1CCN(Cc2ccc3c(c2)OCO3)CC1 (stereo not given) | 0 | -0.41 | 4 | i | 81* | 20
CCN(c1ccccc1)S(=O)(=O)c1ccc(Cl)c(C(=O)N(CC2CCCO2)C2CCS(=O)(=O)C2)c1 (stereo not given) | -1 | -1 | 3 | i | 2 | 18
Cc1nn(S(=O)(=O)c2ccc(Cl)cc2)c(C)c1Sc1ccc([N+](=O)[O-])cc1 | 1 | 1.1 | 3 | i | 82* | 85*
O=C(c1ccc(CSc2nc3ccncc3[nH]2)cc1)N1CCCCCC1 | 0 | -0.57 | x | x | x | 23
Cc1ccc(S(=O)(=O)N2CCN(C(=O)C3CCN(C(=O)c4ccccc4C)CC3)CC2)cc1C | -2 | 0.078 | 4 | i | 12 | 36
O=C(CN1C(=O)C2CC=CCC2C1=O)NC1=NCCS1 (stereo not given) | -3 | 3 | 2 | i | -3 | 32
Cc1nnc(N/N=C/c2cccc(OCc3ccc(Cl)c(Cl)c3)c2)n1N | -3 | -0.11 | 5 | i | 73* | 5
Cc1cc(NC(=O)c2ccc([N+](=O)[O-])o2)ccc1NC(=O)c1ccco1 | -1 | -1.6 | 30 | i | 100* | -163
O=C1C(=Nc2cccc(Cl)c2)CC(c2ccc(Cl)cc2)N1c1cccc(Cl)c1 (stereo not given) | -1 | 0.7 | x | x | x | 17
CCOc1ccc(CN2CCN(Cc3cnc(-c4ccccc4)s3)CC2CCO)cc1 (stereo not given) | 1 | -0.38 | 1 | i | 86* | 14
COc1ccc(CNCCNC(=O)c2nonc2N)cc1OC | -1 | 0.73 | 4 | i | -7 | -2
c1ccc2c(C3=NNC(=NC4CC4)SC3)c[nH]c2c1 | x | -0.39 | 2 | i | 97* | 13
CCn1ncc(/C=N/NC(=O)c2ccc3c(c2)OCO3)c1C | 6 | 0.26 | 36* | i | -8 | -11
O=C(CSCc1nc2ccccc2[nH]1)Nc1ccc(Oc2ccccc2)cc1 | 8 | 0.42 | 3 | i | 64* | 41
CCc1ccc(NC(=S)NC2CC3CCCC(C2)N3Cc2ccccc2)cc1 (stereo not given) | 0 | 0.73 | 7 | i | 95* | 41
N#Cc1cccc(NC(=O)NCCc2c[nH]c3ccccc23)c1 | 2 | 1.3 | 2 | i | 90* | 21
CCCC(=O)NC(=S)Nc1cc(-c2nc3ncccc3o2)ccc1C | -1 | -1.3 | x | x | x | 5

Compound activity as filed in PubChem BioAssay.
